Source: article PMC7079967 (Medicinal Chemistry Research, 2016)

Experiments:
Assay type in all cases: cell-based
[1] = test system: human cervix carcinoma cells (HeLa); experiment: Antiproliferative; settings: 96 h, read-out: IC50 HeLa
Summary of the method: (§1)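 Cells in growth medium proliferated with variable concentrations of test compound at 37 °C in a humidified CO2-controlled atmosphere. Incubation was 48 h for L1210 and 96 h for HeLa. Cell number was then counted with a Coulter counter. IC50 was the concentration inhibiting cell proliferation by 50 %.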

[2] = test system: human T-lymphocyte cells (CEM); experiment: Antiproliferative; settings: 72 h, read-out: IC50 CEM
Summary of the method: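 Human T-lymphocyte CEM cells, suspended in growth medium, were left to proliferate in microtiter wells with varying amounts of test compound at 37 °C in a humidified, CO2-controlled atmosphere. After 72 h, cells were counted with a Coulter counter. IC50 is the concentration that inhibits cell proliferation by 50 %.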

[3] = test system: murine leukemia cells (L1210); experiment: Antiproliferative; settings: Mus musculus, L1210, 48 h, read-out: IC50 L1210
Summary of the method: as §1

[4] = test system: L1210, CEM and HeLa tumor cell lines; experiment: Cytostatic activity stated over the three tumor cell lines together
Sindbis virus = experiment: Antiviral assay, virus-induced cytopathicity in Vero cells; settings: read-out: IC50 Sindbis virus
Parainfluenza-3 virus = experiment: as above; settings: read-out: IC50 Parainfluenza-3 virus
Reovirus-1 = experiment: as above; settings: read-out: IC50 Reovirus-1

| SMILES | IC50 [1] | IC50 [2] | IC50 [3] | cytostatic potential, fold lower than 6-mercaptopurine ([4]; compared with 6-mercaptopurine over L1210, CEM, HeLa) | IC50 ([4]; read-out: IC50, cytostatic activity against the three tumor cell lines) | IC50 (Sindbis virus) | IC50 (Parainfluenza-3 virus) | IC50 (Reovirus-1) |
| --- | --- | --- | --- | --- | --- | --- | --- | --- |
| O=c1[nH]cc(F)c(=O)[nH]1 [5-Fluorouracil, reference compound] | 0.54 ± 0.12 µM | 18 ± 5 µM | 0.33 ± 0.17 µM | – | – | – | – | – |
| Sc1ncnc2nc[nH]c12 [6-Mercaptopurine, reference compound] | 1.1 ± 0.1 µM | 2.8 ± 1.3 µM | 2.8 ± 1.1 µM | – | – | – | – | – |
| CC(=O)OC[C@H]1O[C@@H](NC(=O)NC(=O)CCCc2ccc3c(c2)CCCC3)[C@H](OC(C)=O)[C@@H](OC(C)=O)[C@@H]1OC(C)=O [Compound 6b, N-4-(5,6,7,8-Tetrahydronaphthalen-2-yl)butanoyl-N′-(2,3,4,6-tetra-O-acetyl-β-D-glucopyranosyl)-urea] | 66 ± 12 µM | 38 ± 10 µM | 78 µM | – | – | – | – | – |
| CC(=O)OC[C@H]1O[C@@H](NC(=O)NC(=O)COc2ccc(-c3ccccc3)cc2)[C@H](OC(C)=O)[C@@H](OC(C)=O)[C@@H]1OC(C)=O [Compound 6c, N-2-(Biphenyl-4-yloxy)acetyl-N′-(2,3,4,6-tetra-O-acetyl-β-D-glucopyranosyl)-urea] | > 250 µM | > 250 µM | > 250 µM | – | – | – | – | – |
| O=C(CCCc1ccc2c(c1)CCCC2)NC(=O)N[C@@H]1O[C@H](CO)[C@@H](O)[C@H](O)[C@H]1O [Compound 7b, N-4-(5,6,7,8-Tetrahydronaphthalen-2-yl)butanoyl-N′-(β-D-glucopyranosyl)-urea] | > 250 µM | > 250 µM | > 250 µM | – | – | – | – | – |
| O=C(COc1ccc(-c2ccccc2)cc1)NC(=O)N[C@@H]1O[C@H](CO)[C@@H](O)[C@H](O)[C@H]1O [Compound 7c, N-2-(Biphenyl-4-yloxy)acetyl-N′-(β-D-glucopyranosyl)-urea] | 19 ± 3 µM | 24 ± 1 µM | 9 ± 5.9 µM | 5- to 15 fold | 9 to 24 µM | – | – | – |
| NC(=O)c1ncn([C@@H]2O[C@H](CO)[C@@H](O)[C@H]2O)n1 [Ribavirin] | – | – | – | – | – | > 250 µM | 250 µM | > 250 µM |
